From ChEMBL document CHEMBL1137980, “Rationale, design, and synthesis of novel phenyl imidazoles as opioid receptor agonists for gastrointestinal disorders” (J Med Chem, 2004) come the findings set out here.

Residues, ends and D or L forms follow the SMILES beside them.

The term Ki denotes the dissociation constant of the complex between target and ligand, obtained from inhibition or displacement. A higher Ki goes with weaker binding. In general, EC50 refers to the concentration needed to bring the measured effect to its halfway point. A higher EC50 goes with lower potency in that assay. As a reminder, the Inhibition is the change of the read-out against control, counted positive when it falls. The inhibition in vivo is the change of the read-out against control, counted positive when it falls.

Assay [1] concerns the target Kappa-type opioid receptor (Cavia porcellus, UniProt P41144). In words: Binding affinity for kappa opioid receptor of guinea pig cerebellum. The format is tissue-based.
Assay [2] has as its target Opioid receptors; mu & delta (Rattus norvegicus) (UniProt P33533+P33535). In words: Selectivity for mu 1 and delta 1 opioid receptors. The assay is classed as protein assay.
Assay [3] addresses Kappa-type opioid receptor (Homo sapiens, UniProt P41145). In words: Inhibition of rabbit vas deferens contractions. The format is functional, Oryctolagus cuniculus. As to conditions: target entry is the homologue from another species. Summed up:
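κ functional study run on rabbit vas deferens tissue.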

Assay [4] deals with Delta-type opioid receptor (Homo sapiens, UniProt P41143). The experiment in a line: Inhibition of delta opioid receptor mediated GTPgammaS binding to CHO cell membranes. The assay is classed as functional. In outline:
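Purchased CHO-hδ cell membranes at 10 µg/mL, coupled to SPA beads at 5 mg/mL. Incubated with 0.5 nM [35S]GTPγS and 50 µM GDP in 50 mM HEPES pH 7.6 with 5 mM MgCl2, 100 mM NaCl, 1 mM DTT and 1 mM EDTA. Increasing agonist concentrations stimulated binding. Basal binding measured without agonist; nonspecific binding with 10 µM unlabeled GTPγS.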
In general terms: GTPγS resists hydrolysis and so accumulates on activated G proteins.

Assay [5] concerns the target Mu-type opioid receptor (Cavia porcellus, UniProt P97266). In words: Inhibition of mu opioid receptor mediated GTPgammaS binding to CHO cell membranes. The assay is classed as functional.
Assay [6] concerns the target Delta-type opioid receptor (Rattus norvegicus, UniProt P33533). The experiment in a line: Binding affinity for delta opioid receptor of rat brain. In outline: (§1)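 Male Wistar rat forebrain membranes in 50 mM Tris HCl pH 7.4 with 5 mM MgCl2. Incubated 2.5 h at 25 °C with ~4 nM [3H]DPDPE (δ) or ~0.8 nM [3H]DAMGO (μ). Filtered, rinsed with 10 mM HEPES pH 7.4 and counted by liquid scintillation. Ki derived from a range of test concentrations; single-concentration data expressed as % inhibition of specific binding.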

The target of assay [7] is Mu-type opioid receptor (Rattus norvegicus, UniProt P33535). In words: Binding affinity for Mu opioid receptor of rat brain. In outline: as §1
Mu-type opioid receptor (Rattus norvegicus, UniProt P33535), sequence (P33535 whole entry): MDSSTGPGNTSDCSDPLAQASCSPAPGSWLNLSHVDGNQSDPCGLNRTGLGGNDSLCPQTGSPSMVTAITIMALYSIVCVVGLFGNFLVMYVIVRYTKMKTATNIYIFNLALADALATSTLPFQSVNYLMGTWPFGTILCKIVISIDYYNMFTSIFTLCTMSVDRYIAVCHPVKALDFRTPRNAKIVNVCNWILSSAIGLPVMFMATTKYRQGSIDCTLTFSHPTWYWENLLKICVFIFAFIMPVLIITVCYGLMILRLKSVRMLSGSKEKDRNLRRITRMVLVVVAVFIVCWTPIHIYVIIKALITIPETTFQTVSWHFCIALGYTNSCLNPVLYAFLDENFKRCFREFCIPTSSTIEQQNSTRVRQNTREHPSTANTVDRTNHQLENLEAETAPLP
Assay [8] concerns Mus musculus. In words: Percent inhibition of mouse abdominal constriction at a dose of 10 ug upon intracerebro ventricular administration. The format is functional, Abdomen. In outline: (§2)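 Male CD1 mice (18–40 g), n = 10 per group, dosed sc (10 mL/kg volume) or icv. Then challenged ip with acetylcholine bromide dissolved in distilled water (5.5 mg/kg as printed), given at 0.20 mL/20 g.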

The subject of assay [9] is Mus musculus. In words: Percent inhibition of mouse abdominal constriction at a dose of 100 mg/kg when administered subcutaneously. The assay is classed as functional. As to conditions: Abdomen, sc, route subcutaneous. In outline:
as §2

Assay [10] relates to Mus musculus. The experiment in a line: Percent inhibition of mouse abdominal constriction at a dose of 100 ug upon intracerebro ventricular administration. The format is functional, Abdomen. In outline: as §2

Mu-type opioid receptor (Cavia porcellus, UniProt P97266), sequence (P97266 whole entry): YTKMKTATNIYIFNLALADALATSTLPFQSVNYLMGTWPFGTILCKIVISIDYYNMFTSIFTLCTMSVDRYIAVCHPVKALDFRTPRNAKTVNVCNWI
Delta-type opioid receptor (Rattus norvegicus, UniProt P33533), sequence (P33533 whole entry): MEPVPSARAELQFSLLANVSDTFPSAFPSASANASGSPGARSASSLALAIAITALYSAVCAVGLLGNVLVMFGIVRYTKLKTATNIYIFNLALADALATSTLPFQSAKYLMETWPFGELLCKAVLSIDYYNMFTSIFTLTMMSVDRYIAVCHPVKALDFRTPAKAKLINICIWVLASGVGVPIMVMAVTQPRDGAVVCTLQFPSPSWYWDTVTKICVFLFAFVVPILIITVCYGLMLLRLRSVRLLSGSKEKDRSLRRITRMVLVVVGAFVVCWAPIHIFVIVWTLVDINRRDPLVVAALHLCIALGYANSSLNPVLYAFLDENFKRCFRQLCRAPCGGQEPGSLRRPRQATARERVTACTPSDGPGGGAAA
Opioid receptors; mu & delta (Rattus norvegicus), sequence (P33533 whole entry, looked up): as the sequence (P33533 whole entry) above
Opioid receptors; mu & delta (Rattus norvegicus), sequence (P33535 whole entry, looked up): as the sequence (P33535 whole entry) above
Delta-type opioid receptor (Homo sapiens, UniProt P41143), sequence (P41143 whole entry): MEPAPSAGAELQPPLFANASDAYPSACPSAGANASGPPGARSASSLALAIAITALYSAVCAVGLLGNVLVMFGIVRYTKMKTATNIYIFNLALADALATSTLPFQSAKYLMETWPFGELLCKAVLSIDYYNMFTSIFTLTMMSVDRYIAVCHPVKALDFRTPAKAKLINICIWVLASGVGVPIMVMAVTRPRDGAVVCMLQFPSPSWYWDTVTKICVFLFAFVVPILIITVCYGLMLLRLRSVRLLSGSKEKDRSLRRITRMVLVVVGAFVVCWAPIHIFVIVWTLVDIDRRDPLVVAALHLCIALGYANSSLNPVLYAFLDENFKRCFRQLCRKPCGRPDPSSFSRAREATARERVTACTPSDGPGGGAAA
Kappa-type opioid receptor (Homo sapiens, UniProt P41145), sequence (P41145 whole entry): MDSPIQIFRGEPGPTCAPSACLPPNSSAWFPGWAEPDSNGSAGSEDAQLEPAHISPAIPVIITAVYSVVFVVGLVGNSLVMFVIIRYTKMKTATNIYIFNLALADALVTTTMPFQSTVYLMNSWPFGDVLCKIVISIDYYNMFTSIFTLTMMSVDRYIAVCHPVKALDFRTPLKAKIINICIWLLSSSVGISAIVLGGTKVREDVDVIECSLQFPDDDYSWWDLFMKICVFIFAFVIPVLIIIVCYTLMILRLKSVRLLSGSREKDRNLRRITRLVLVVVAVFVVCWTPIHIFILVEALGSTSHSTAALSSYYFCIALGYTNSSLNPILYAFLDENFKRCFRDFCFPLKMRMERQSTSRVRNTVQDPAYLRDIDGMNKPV
Kappa-type opioid receptor (Cavia porcellus, UniProt P41144), sequence (P41144 whole entry): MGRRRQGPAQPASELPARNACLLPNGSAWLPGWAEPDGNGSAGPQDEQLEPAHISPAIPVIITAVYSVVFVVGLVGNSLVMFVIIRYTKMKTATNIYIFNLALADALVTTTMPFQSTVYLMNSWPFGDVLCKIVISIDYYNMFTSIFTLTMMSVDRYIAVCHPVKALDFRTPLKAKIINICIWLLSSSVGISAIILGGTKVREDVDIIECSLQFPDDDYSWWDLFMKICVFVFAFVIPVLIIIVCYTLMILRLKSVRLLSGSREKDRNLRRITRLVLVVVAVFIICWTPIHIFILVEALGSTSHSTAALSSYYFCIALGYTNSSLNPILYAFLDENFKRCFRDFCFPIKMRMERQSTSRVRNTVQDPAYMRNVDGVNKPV

Consider `N[C@@H](Cc1ccc(O)cc1)C(=O)N1Cc2ccccc2C[C@H]1c1nc(-c2ccccc2)c[nH]1`, for which the figures for the Ki (in assay [1]; in assay [6]; on Mu-type opioid receptor [7]) were 124 nM, 0.9 nM and 54.7 nM, respectively. Further, in assay [2], the Selectivity was 63. Besides, the EC50 in [3] was > 30 nM; in assay [4], 25 nM; at Mu-type opioid receptor [5], 2400 nM. The Inhibition in the assay with Mus musculus [8] was 40%; with Mus musculus [10], 100%. Testing at 100 mg/kg with Mus musculus [9] gave an inhibition in vivo of 0%.

Turning to `Cc1[nH]c([C@@H]2Cc3ccccc3CN2C(=O)[C@@H](N)Cc2ccc(O)cc2)nc1-c1ccccc1` (stereo in doubt; 4c) [listing 1 of 2 here], the results for the EC50 (in assay [4]; on Mu-type opioid receptor [5]) were 1.4 nM and > 10000 nM, respectively. Moreover, the Ki in assay [6] is 0.3 nM; on Mu-type opioid receptor [7] it was 20.7 nM.

`CCCc1nc([C@@H]2Cc3ccccc3CN2C(=O)[C@@H](N)Cc2ccc(O)cc2)[nH]c1C` (single isomer, unassigned): the Ki (in assay [6]; on Mu-type opioid receptor [7]) was > 100 nM each time.

Take `Cc1[nH]c([C@@H]2CCCCN2C(=O)[C@@H](N)Cc2ccc(O)cc2)nc1-c1ccccc1`: the Selectivity in assay [2] is 0.1. For the same compound, the EC50 in assay [4] came to 542 nM; at Mu-type opioid receptor [5], 153 nM. Also, the inhibition constant Ki in [6] came to 21.5 nM; on Mu-type opioid receptor [7], 1.5 nM.

On to `N[C@@H](Cc1ccc(O)cc1)C(=O)N1Cc2ccccc2C[C@H]1c1nc(-c2ccccc2)c(Br)[nH]1`, for which the EC50 in assay [4] is 1.9 nM; at Mu-type opioid receptor [5] it was > 10000 nM. Also, the Ki in assay [6] is 0.11 nM; on Mu-type opioid receptor [7], 11.6 nM.

On to `CCCc1c[nH]c([C@@H]2Cc3ccccc3N2C(=O)[C@@H](N)CC)n1`, for which the Ki (in assay [6]; at Mu-type opioid receptor [7]) was > 100 nM in each case.

Take `Cc1[nH]c([C@@H]2Cc3ccccc3CN2C(=O)[C@@H](N)Cc2ccc(O)cc2)nc1-c1ccccc1` (stereo in doubt) [listing 1 of 2 here]: it took 127 nM to reach a half-maximal effect in assay [4] (EC50). The Ki was found to be 19.4 nM in [6] and 85.6 nM on Mu-type opioid receptor [7].

On to `N[C@@H](Cc1ccc(O)cc1)C(=O)N1Cc2ccccc2C[C@H]1c1nc2ccccc2[nH]1` (single isomer, unassigned) [listing 1 of 2 here], for which, in assay [4], the EC50 was found to be 440 nM. For the same compound, the Ki in assay [6] was 49.6 nM; at Mu-type opioid receptor [7], > 100 nM.

In assay [2], `N[C@@H](Cc1ccc(O)cc1)C(=O)N1Cc2ccccc2C[C@H]1C(=O)NCCc1ccccc1` (HELM PEPTIDE1{Y.[Tic].[c1ccc(CCN[*:1])cc1]}$$$$V2.0) registered a Selectivity of 13. The values for the EC50 (in assay [4]; at Mu-type opioid receptor [5]) were 82 nM and 2120 nM, respectively. Moreover, the inhibition constant Ki in assay [6] came to 5.2 nM; on Mu-type opioid receptor [7], 69 nM.

Take `CN(C)C(=O)C(CCN1CCC(O)(c2ccc(Cl)cc2)CC1)(c1ccccc1)c1ccccc1` [LOPERAMIDE]: the EC50 on Mu-type opioid receptor [5] came to 58 nM. In addition, in assay [6], the Ki was determined as 50.1 nM.

Turning to `N[C@@H](Cc1ccc(O)cc1)C(=O)N1Cc2ccccc2C[C@H]1c1nc2ccccc2[nH]1` [listing 1 of 2 here], the EC50 in assay [4] was 37 nM; at Mu-type opioid receptor [5], > 10000 nM. In addition, the results for the Ki (in assay [6]; at Mu-type opioid receptor [7]) were 15.1 nM and > 100 nM, respectively.

Consider `N[C@@H](Cc1ccc(O)cc1)C(=O)N1Cc2ccccc2C[C@H]1c1nc2ccccc2[nH]1` (single isomer, unassigned) [listing 2 of 2 here], for which the Selectivity in [2] is > 2.

Regarding `Cc1[nH]c([C@@H]2Cc3ccccc3CN2C(=O)[C@@H](N)Cc2ccc(O)cc2)nc1-c1ccccc1` (stereo in doubt) [listing 2 of 2 here], in assay [2], the Selectivity came to 4.

For `CCCc1[nH]c([C@@H]2Cc3ccccc3CN2C(=O)[C@@H](N)Cc2ccc(O)cc2)nc1C`, in [2], the Selectivity was > 1.

For `N[C@@H](Cc1ccc(O)cc1)C(=O)N1Cc2ccccc2C[C@H]1c1nc2ccccc2[nH]1` [listing 2 of 2 here], the Selectivity in [2] was > 6.

`Cc1[nH]c([C@@H]2Cc3ccccc3CN2C(=O)[C@@H](N)Cc2ccc(O)cc2)nc1-c1ccccc1` (stereo in doubt; 4c) [listing 2 of 2 here] displayed a Selectivity in assay [2] of 75.

For the compound `N[C@@H](Cc1ccc(O)cc1)C(=O)N1Cc2ccccc2C[C@H]1c1nc(Br)c(-c2ccccc2)[nH]1`, in [2], the Selectivity amounted to 14.

With `CCCc1nc([C@@H]2Cc3ccccc3CN2C(=O)[C@@H](N)Cc2ccc(O)cc2)[nH]c1C`, the EC50 in [4] was 85 nM. Further, the Ki is 62.7 nM in [6] and > 100 nM on Mu-type opioid receptor [7].

Regarding `Cc1[nH]c([C@@H]2CCCN2C(=O)[C@@H](N)Cc2ccc(O)cc2)nc1-c1ccccc1`, the Selectivity in [2] is < 0.02. The compound further returned a concentration giving a half-maximal response (EC50) at Mu-type opioid receptor [5] of 1300 nM. Moreover, the Ki is > 100 nM in assay [6] and 23.1 nM at Mu-type opioid receptor [7].
